Data published in ChEMBL document CHEMBL5329156, “Discovery and development of novel substituted monohydrazides as potent antifungal agents” (RSC Med Chem, 2023).
Converted amounts (≈) assume the structure as drawn. The source made the active and inactive calls. The rule behind the calls is not given here.

Experiments:
[1] = test system: Aspergillus fumigatus; experiment: Antifungal activity against Aspergillus fumigatus NRRL 6113 assessed as fungal growth inhibition by double dilution method; type: functional
[2] = test system: Kodamaea ohmeri; experiment: Antifungal activity against Kodamaea ohmeri AR Bank # 396 assessed as fungal growth inhibition by double dilution method; type: functional
Method in brief: (§1)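 Broth microdilution after CLSI M27-A3/M38-A2 with minor changes. Single colony grown overnight in YPD at 35 °C, 200 rpm. Compound final range 0.06-31.3 µg/mL; incubated 48 h at 35 °C.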

[3] = test system: [Candida] auris; experiment: Antifungal activity against Candida auris AR Bank # 0384 assessed as fungal growth inhibition by double dilution method; type: functional; details: Candidozyma auris; method in brief: as §1
[4] = test system: Aspergillus fumigatus; experiment: Antifungal activity against Aspergillus fumigatus NRRL 163 assessed as fungal growth inhibition by double dilution method; type: functional
[5] = test system: [Candida] auris; experiment: Antifungal activity against Candida auris AR Bank # 388 assessed as fungal growth inhibition by double dilution method; type: functional; details: Candidozyma auris; method in brief: as §1
[6] = test system: Aspergillus fumigatus; experiment: Antifungal activity against Aspergillus fumigatus NRRL 5109 assessed as fungal growth inhibition by double dilution method; type: functional
[7] = test system: [Candida] auris; experiment: Antifungal activity against Candida auris AR Bank # 381 assessed as fungal growth inhibition by double dilution method; type: functional; details: Candidozyma auris; method in brief: as §1
[8] = test system: Candida albicans; experiment: Antifungal activity against itraconazole/fluconazole resistant Candida albicans ATCC 90819 assessed as fungal growth inhibition by double dilution method; type: functional
Method in brief: (§2)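 Broth microdilution after CLSI M27-A3/M38-A2 with minor modifications. A single colony was grown overnight in YPD at 35 °C with shaking at 200 rpm. Cells were mixed 1:1 with compound (final 0.06-31.3 µg/mL, from DMSO stocks) and incubated 48 h at 35 °C.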

[9] = test system: Clavispora lusitaniae; experiment: Antifungal activity against Clavispora lusitaniae AR Bank # 398 assessed as fungal growth inhibition by double dilution method; type: functional; method in brief: as §1
[10] = test system: Nakaseomyces glabratus; experiment: Antifungal activity against Candida glabrata ATCC 2001 assessed as fungal growth inhibition by double dilution method; type: functional; method in brief: as §1
[11] = test system: [Candida] haemuloni; experiment: Antifungal activity against Candida haemulonii AR Bank # 395 assessed as fungal growth inhibition by double dilution method; type: functional; details: Candidozyma haemuli; method in brief: as §1
[12] = test system: Aspergillus flavus; experiment: Antifungal activity against Aspergillus flavus ATCC MYA-3631 assessed as fungal growth inhibition by double dilution method; type: functional
[13] = test system: Candida albicans; experiment: Antifungal activity against itraconazole/fluconazole susceptible Candida albicans ATCC MYA-2310 assessed as fungal growth inhibition by double dilution method; type: functional; method in brief: as §2
[14] = test system: Candida albicans; experiment: Antibiofilm activity against Candida albicans ATCC 10231 assessed as reduction in biofilm production at 1.96 to 3.9 microg/ml by biofilm formation assay; type: functional, organism-based; details: dose 1.96-3.9 µg/ml
[15] = test system: [Candida] auris; experiment: Antifungal activity against Candida auris AR Bank # 387 assessed as fungal growth inhibition by double dilution method; type: functional; details: Candidozyma auris; method in brief: as §1
[16] = test system: Candida albicans; experiment: Antifungal activity against Candida albicans ATCC 64124 assessed as fungal growth inhibition by double dilution method; type: functional; method in brief: as §2
[17] = test system: Aspergillus nidulans; experiment: Antifungal activity against Aspergillus nidulans ATCC 38163 assessed as fungal growth inhibition by double dilution method; type: functional
[18] = test system: [Candida] auris; experiment: Antifungal activity against Candida auris AR Bank # 384 assessed as fungal growth inhibition by double dilution method; type: functional; details: Candidozyma auris; method in brief: as §1
[19] = test system: [Candida] auris; experiment: Antifungal activity against Candida auris AR Bank # 383 assessed as fungal growth inhibition by double dilution method; type: functional; details: Candidozyma auris; method in brief: as §1
[20] = test system: [Candida] auris; experiment: Antifungal activity against Candida auris AR Bank # 386 assessed as fungal growth inhibition by double dilution method; type: functional; details: Candidozyma auris; method in brief: as §1
[21] = test system: Pichia kudriavzevii; experiment: Antifungal activity against Pichia kudriavzevii AR Bank # 397 assessed as fungal growth inhibition by double dilution method; type: functional; method in brief: as §1
[22] = test system: Candida duobushaemulonii; experiment: Antifungal activity against Candida duobushaemulonii AR Bank # 394 assessed as fungal growth inhibition by double dilution method; type: functional; details: Candidozyma duobushaemuli; method in brief: as §1
[23] = test system: Candida albicans; experiment: Antifungal activity against itraconazole/fluconazole resistant Candida albicans ATCC MYA-1003 assessed as fungal growth inhibition by double dilution method; type: functional; method in brief: as §2
[24] = test system: Candida duobushaemulonii; experiment: Antifungal activity against Candida duobushaemulonii AR Bank # 392 assessed as fungal growth inhibition by double dilution method; type: functional; details: Candidozyma duobushaemuli; method in brief: as §1
[25] = test system: [Candida] auris; experiment: Antifungal activity against Candida auris AR Bank # 0390 assessed as fungal growth inhibition by double dilution method; type: functional; details: Candidozyma auris; method in brief: as §1
[26] = test system: Saccharomyces cerevisiae; experiment: Antifungal activity against Saccharomyces cerevisiae AR Bank # 400 assessed as fungal growth inhibition by double dilution method; type: functional; method in brief: as §1
[27] = test system: Pichia kudriavzevii; experiment: Antifungal activity against Pichia kudriavzevii ATCC 6258 assessed as fungal growth inhibition by double dilution method; type: functional; method in brief: as §1
[28] = test system: Saccharomyces cerevisiae; experiment: Antifungal activity against Saccharomyces cerevisiae AR Bank # 399 assessed as fungal growth inhibition by double dilution method; type: functional; method in brief: as §1
[29] = test system: Aspergillus terreus; experiment: Antifungal activity against Aspergillus terreus ATCC MYA-3633 assessed as fungal growth inhibition by double dilution method; type: functional
[30] = test system: [Candida] auris; experiment: Antifungal activity against Candida auris AR Bank # 389 assessed as fungal growth inhibition by double dilution method; type: functional; details: Candidozyma auris; method in brief: as §1
[31] = test system: Nakaseomyces glabratus; experiment: Antifungal activity against Candida glabrata ATCC 22019 assessed as fungal growth inhibition by double dilution method; type: functional; method in brief: as §1
[32] = test system: Candida duobushaemulonii; experiment: Antifungal activity against Candida duobushaemulonii AR Bank # 391 assessed as fungal growth inhibition by double dilution method; type: functional; details: Candidozyma duobushaemuli; method in brief: as §1
[33] = test system: Candida albicans; experiment: Antifungal activity against itraconazole/fluconazole resistant Candida albicans ATCC MYA-1237 assessed as fungal growth inhibition by double dilution method; type: functional; method in brief: as §2
[34] = test system: Candida albicans; experiment: Antifungal activity against itraconazole/fluconazole susceptible Candida albicans ATCC MYA-2876 assessed as fungal growth inhibition by double dilution method; type: functional; method in brief: as §2
[35] = test system: Candida albicans; experiment: Antifungal activity against Candida albicans ATCC 10231 assessed as fungal growth inhibition by double dilution method; type: functional; method in brief: as §1
[36] = test system: [Candida] haemuloni; experiment: Antifungal activity against Candida haemulonii AR Bank # 393 assessed as fungal growth inhibition by double dilution method; type: functional; details: Candidozyma haemuli; method in brief: as §1
[37] = test system: [Candida] auris; experiment: Antifungal activity against Candida auris AR Bank # 382 assessed as fungal growth inhibition by double dilution method; type: functional; details: Candidozyma auris; method in brief: as §1
[38] = test system: [Candida] auris; experiment: Antifungal activity against Candida auris AR Bank # 385 assessed as fungal growth inhibition by double dilution method; type: functional; details: Candidozyma auris; method in brief: as §1
[39] = test system: Cryptococcus neoformans; experiment: Antifungal activity against Cryptococcus neoformans ATCC MYA-895 assessed as fungal growth inhibition by double dilution method; type: functional; method in brief: as §1
[40] = test system: [Candida] auris; experiment: Antifungal activity against Candida auris AR Bank # 390 assessed as fungal growth inhibition by double dilution method; type: functional; details: Candidozyma auris; method in brief: as §1

Structure (SMILES) | MIC [1] [µg/mL] | MIC [2] [µg/mL] | MIC [3] [µg/mL] | MIC [4] [µg/mL] | MIC [5] [µg/mL] | MIC [6] [µg/mL] | MIC [7] [µg/mL] | MIC [8] [µg/mL] | MIC [9] [µg/mL] | MIC [10] [µg/mL] | MIC [11] [µg/mL] | MIC [12] [µg/mL] | MIC [13] [µg/mL] | Activity [14] | MIC [15] [µg/mL] | MIC [16] [µg/mL] | MIC [17] [µg/mL] | MIC [18] [µg/mL] | MIC [19] [µg/mL] | MIC [20] [µg/mL] | also measured
COc1ccc(NNC(=O)c2ccccn2)cc1 | 31.3 (≈ 129 µM) | 0.49 (≈ 2.01 µM) | 3.9 (≈ 16 µM) | > 31.3 | 0.49 (≈ 2.01 µM) | > 31.3 | 1.95 (≈ 8.02 µM) | 0.49 (≈ 2.01 µM) | 0.98 (≈ 4.03 µM) | 0.98 (≈ 4.03 µM) | 0.49 (≈ 2.01 µM) | > 31.3 | 0.98 (≈ 4.03 µM) | Active | 0.49 (≈ 2.01 µM) | 0.98 (≈ 4.03 µM) | 0.49 (≈ 2.01 µM) | 3.9 (≈ 16 µM) | 1.95 (≈ 8.02 µM) | 0.24 (≈ 0.987 µM) | MIC [21]: 0.49 µg/mL (≈ 2.01 µM); MIC [22]: 0.98 µg/mL (≈ 4.03 µM); MIC [23]: 0.98 µg/mL (≈ 4.03 µM); MIC [24]: 0.98 µg/mL (≈ 4.03 µM); MIC [25]: 0.12 µg/mL (≈ 0.493 µM); MIC [26]: 0.98 µg/mL (≈ 4.03 µM); MIC [27]: 0.49 µg/mL (≈ 2.01 µM); MIC [28]: 1.95 µg/mL (≈ 8.02 µM); MIC [29]: 31.3 µg/mL (≈ 129 µM); MIC [30]: 0.24 µg/mL (≈ 0.987 µM); MIC [31]: 3.9 µg/mL (≈ 16 µM); MIC [32]: 0.98 µg/mL (≈ 4.03 µM); MIC [33]: 0.98 µg/mL (≈ 4.03 µM); MIC [34]: 1.95 µg/mL (≈ 8.02 µM); MIC [35]: 0.12 µg/mL (≈ 0.493 µM); MIC [36]: 0.49 µg/mL (≈ 2.01 µM); MIC [37]: 1.95 µg/mL (≈ 8.02 µM); MIC [38]: 0.98 µg/mL (≈ 4.03 µM); MIC [39]: 0.49 µg/mL (≈ 2.01 µM); MIC [40]: 0.12 µg/mL (≈ 0.493 µM)
O=C(NNc1ccc(Cl)cc1)c1ccccn1 | 15.6 (≈ 63 µM) | 0.24 (≈ 0.969 µM) | 1.95 (≈ 7.87 µM) | > 31.3 | 1.95 (≈ 7.87 µM) | 7.8 (≈ 31.5 µM) | 1.95 (≈ 7.87 µM) | 0.24 (≈ 0.969 µM) | 0.98 (≈ 3.96 µM) | 1.95 (≈ 7.87 µM) | 0.12 (≈ 0.484 µM) | 31.3 (≈ 126 µM) | 0.98 (≈ 3.96 µM) | Active | 1.95 (≈ 7.87 µM) | 0.98 (≈ 3.96 µM) | 0.49 (≈ 1.98 µM) | 1.95 (≈ 7.87 µM) | 1.95 (≈ 7.87 µM) | 0.98 (≈ 3.96 µM) | MIC [21]: 0.24 µg/mL (≈ 0.969 µM); MIC [22]: 0.4 µg/mL (≈ 1.61 µM); MIC [23]: 0.98 µg/mL (≈ 3.96 µM); MIC [24]: 0.98 µg/mL (≈ 3.96 µM); MIC [25]: 1.95 µg/mL (≈ 7.87 µM); MIC [26]: 0.98 µg/mL (≈ 3.96 µM); MIC [27]: 1.95 µg/mL (≈ 7.87 µM); MIC [28]: 0.98 µg/mL (≈ 3.96 µM); MIC [29]: 3.9 µg/mL (≈ 15.7 µM); MIC [30]: 0.98 µg/mL (≈ 3.96 µM); MIC [31]: 3.9 µg/mL (≈ 15.7 µM); MIC [32]: 0.98 µg/mL (≈ 3.96 µM); MIC [33]: 0.98 µg/mL (≈ 3.96 µM); MIC [34]: 1.95 µg/mL (≈ 7.87 µM); MIC [35]: 0.12 µg/mL (≈ 0.484 µM); MIC [36]: 0.49 µg/mL (≈ 1.98 µM); MIC [37]: 3.9 µg/mL (≈ 15.7 µM); MIC [38]: 1.95 µg/mL (≈ 7.87 µM); MIC [39]: 0.49 µg/mL (≈ 1.98 µM); MIC [40]: 1.95 µg/mL (≈ 7.87 µM)
